Active and inactive are the calls of the source. The calls are words filed in the database; no cut-off is given here.
Legend:
Blood [1] = test: Inhibition of A23187-induced TBX2 release in Sprague-Dawley rat whole blood; assay type: functional, tissue-based
Method in brief: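 Rat whole blood is stimulated with calcium ionophore A23187, and thromboxane B2 is the read-out (cPLA2α- and COX-1-dependent). IC50 is taken from at least two runs, each run the mean of triplicate assays.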

MC9 [2] = test: Inhibition of IgE-specific antigen-induced LBT4 release in mouse MC9 cells at […]
MC9 [3] = test: Inhibition of IgE-specific antigen-induced PGF2alpha release in mouse MC9 cells at […]
MC9 [4] = test: Inhibition of arachidonic acid-induced PGF2-alpha release in mouse MC9 cells at 1.0 uM
[5] = biological target: T1, Cytosolic phospholipase A2 (Homo sapiens, UniProt P47712); test: Inhibition of human cytosolic PLA2alpha by GLU micelle assay
T1 sequence (P47712 whole entry): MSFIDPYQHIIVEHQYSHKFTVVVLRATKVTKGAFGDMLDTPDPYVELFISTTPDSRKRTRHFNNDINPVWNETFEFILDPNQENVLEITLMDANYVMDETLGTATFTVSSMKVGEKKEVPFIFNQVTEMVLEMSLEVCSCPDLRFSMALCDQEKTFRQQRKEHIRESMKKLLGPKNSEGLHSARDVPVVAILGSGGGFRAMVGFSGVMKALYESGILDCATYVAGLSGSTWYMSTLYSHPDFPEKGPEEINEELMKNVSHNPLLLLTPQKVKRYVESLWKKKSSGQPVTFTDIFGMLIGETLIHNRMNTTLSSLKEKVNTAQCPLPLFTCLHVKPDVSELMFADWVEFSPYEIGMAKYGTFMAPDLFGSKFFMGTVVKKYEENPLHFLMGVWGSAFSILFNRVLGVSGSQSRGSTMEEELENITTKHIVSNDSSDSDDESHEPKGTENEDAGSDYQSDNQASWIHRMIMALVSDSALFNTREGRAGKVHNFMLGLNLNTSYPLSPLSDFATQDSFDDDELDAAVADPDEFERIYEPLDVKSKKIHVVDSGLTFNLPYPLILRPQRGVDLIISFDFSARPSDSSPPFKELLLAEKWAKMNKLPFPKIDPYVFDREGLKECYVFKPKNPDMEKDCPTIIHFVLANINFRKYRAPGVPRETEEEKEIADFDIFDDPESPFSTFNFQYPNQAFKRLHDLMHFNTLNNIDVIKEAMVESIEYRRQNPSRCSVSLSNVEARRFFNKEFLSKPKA
Method in brief: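 Purified human cPLA2α with the substrate 7-hydroxycoumarinyl-γ-linolenate (GLU), presented in micelles containing a high concentration of detergent and lipid. IC50 is taken from at least two runs, each run the mean of duplicate assays.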

MC9 [6] = test: cells; details: Mus musculus, MC9, read-out: INH
Rattus norvegicus [7] = test: Antiinflammatory activity against carrageenan-induced paw edema in Sprague-Dawley rat at 10 mg/kg, iv; details: read-out: INH
MC9 [8] = test: Inhibition of IgE-specific antigen-induced PGF2alpha release in rat MC9 cells at 0.20 uM; details: Mus musculus, MC9, read-out: INH
MC9 [9] = test: Inhibition of IgE-specific antigen-induced LBT4 release in mouse MC9 cells at 0.11 uM
MC9 [10] = test: Inhibition of IgE-specific antigen-induced PGF2alpha release in mouse MC9 cells at 0.11 uM
Rattus norvegicus [11] = test: Plasma concentration in carrageenan-induced paw edema Sprague-Dawley rat model at 15 mg/kg, iv; assay type: ADME, organism-based; design: dose 15 mg/kg, route intravenous; details: in vivo
Method in brief: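 Plasma concentration is measured in end-bleed samples taken 3 h after iv dosing in 50/50 PEG/DMSO in the carrageenan paw edema model. Values are means from five animals.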

Rattus norvegicus [12] = test: Antiinflammatory activity against carrageenan-induced paw edema in Sprague-Dawley rat at 15 mg/kg, iv; assay type: functional
Method in brief: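 Rat carrageenan paw edema after iv dosing in 50/50 PEG/DMSO, with paw swelling assessed 3 h after dosing. Groups of 10 animals; naproxen was used to define maximal % inhibition.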

Blood [13] = test: Inhibition of A23187-induced TBX2 release in human whole blood; assay type: functional, tissue-based
Method in brief: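 Human whole blood is stimulated with calcium ionophore A23187 at a higher concentration than in the rat whole blood assay. Thromboxane production is the read-out.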

MC9 [14] = test: Inhibition of IgE-specific antigen-induced LBT4 release in mouse MC9 cells at 0.333 uM
Rattus norvegicus [15] = test: Plasma concentration in carrageenan-induced paw edema Sprague-Dawley rat model at 15 mg/kg, iv; details: in vivo
MC9 [16] = test: Inhibition of arachidonic acid-induced PGF2alpha release in mouse MC9 cells at 0.30 uM
MC9 [17] = test: Inhibition of arachidonic acid-induced PGF2-alpha release in rat MC9 cells at 0.0005 uM; assay type: functional; details: Mus musculus
MC9 [18] = test: Inhibition of IgE-specific antigen-induced PGF2-alpha release in mouse MC9 cells at 0.40 uM
MC9 [19] = test: Inhibition of IgE-specific antigen-induced PGF2-alpha release in rat MC9 cells at 0.0005 uM; assay type: functional; details: Mus musculus
MC9 [20] = test: Inhibition of IgE-specific antigen-induced LBT4 release in mouse MC9 cells at […]; remark: listed apart in the source
MC9 [21] = test: Inhibition of IgE-specific antigen-induced PGF2-alpha release in mouse MC9 cells
MC9 [22] = test: Inhibition of arachidonic acid-induced PGF2-alpha release in mouse MC9 cells
MC9 [23] = test: Inhibition of IgE-specific antigen-induced LBT4 release in mouse MC9 cells at 0.037 uM
MC9 [24] = test: Inhibition of IgE-specific antigen-induced PGF2-alpha release in mouse MC9 cells at 0.037 uM
MC9 [25] = test: Inhibition of IgE-specific antigen-induced PGF2alpha release in mouse MC9 cells at 0.5 uM
MC9 [26] = test: Inhibition of IgE-specific antigen-induced LBT4 release in mouse MC9 cells at 0.5 uM
MC9 [27] = test: Inhibition of arachidonic acid-induced PGF2-alpha release in mouse MC9 cells at 0.5 uM

SMILES: NC(=O)C1CCCN1CCS(=O)(=O)NCCc1c(CCOc2ccc(C(=O)O)cc2)c2cc(Cl)ccc2n1C(c1ccccc1)c1ccccc1 (single isomer, unassigned)
- IC50 (Blood [1]): 3200 nM
- inhibition at 0.33 µM at […] (MC9 [2]): 41%
- inhibition at 0.33 µM at […] (MC9 [3]): 41%
- inhibition at 1 µM (MC9 [4]): 8%
- IC50 [5]: 350 nM

SMILES: COc1ccc2cc([C@H](C)C(=O)O)ccc2c1 [NAPROXEN]
- inhibition at […] (MC9 [6]): 50%
- inhibition in vivo at 10 mg/kg (Rattus norvegicus [7]): 50%
- inhibition at 0.2 µM (MC9 [8]): 50%

SMILES: Cc1cc(C)n(CCS(=O)(=O)NCCc2c(CCOc3ccc(C(=O)O)cc3)c3cc(Cl)ccc3n2C(c2ccccc2)c2ccccc2)n1
- IC50 (Blood [1]): 160 nM
- inhibition at 1 µM (MC9 [4]): 5%
- inhibition at 0.11 µM (MC9 [9]): 89%
- IC50 [5]: 450 nM
- inhibition at 0.11 µM (MC9 [10]): 83%

SMILES: O=C(O)c1ccc(OCCc2c(CCNS(=O)(=O)CCN3CCSCC3)n(C(c3ccccc3)c3ccccc3)c3ccc(Cl)cc23)cc1
- concentration (Rattus norvegicus [11]): 270 nM
- IC50 (Blood [1]): 180 nM
- inhibition at 1 µM (MC9 [4]): 6%
- inhibition at 0.11 µM (MC9 [9]): 76%
- inhibition in vivo at 15 mg/kg (Rattus norvegicus [12]): 27.9%
- inhibition at 0.11 µM (MC9 [10]): 66%

SMILES: O=C(O)c1ccc(OCCc2c(CCNS(=O)(=O)CCn3ncnn3)n(C(c3ccccc3)c3ccccc3)c3ccc(Cl)cc23)cc1
- IC50 (Blood [1]): 450 nM
- IC50 (Blood [13]): 2000 nM
- inhibition at 0.333 µM (MC9 [14]): 80%
- inhibition at 0.33 µM at […] (MC9 [3]): 71%
- inhibition at 1 µM (MC9 [4]): 4%
- IC50 [5]: 380 nM

SMILES: O=C(O)c1ccc(CCCc2c(CCNS(=O)(=O)Cc3ccc(Cl)c(Cl)c3)n(C(c3ccccc3)c3ccccc3)c3ccc(Cl)cc23)cc1 [EFIPLADIB]
- IC50 (Blood [1]): 70 nM
- IC50 [5]: 40 nM
- concentration (Rattus norvegicus [15]): 5300 nM
- inhibition in vivo at 15 mg/kg (Rattus norvegicus [12]): 51%

SMILES: Cc1ccc(-c2cc(C(F)(F)F)nn2-c2ccc(S(N)(=O)=O)cc2)cc1 [CELECOXIB]
- inhibition at 0.3 µM (MC9 [16]): 50%
- inhibition at 0.0005 µM (MC9 [17]): 79%
- inhibition at 0.4 µM (MC9 [18]): 50%
- inhibition at 0.0005 µM (MC9 [19]): 79%

SMILES: O=C(O)c1ccc(OCCc2c(CCNS(=O)(=O)C[S+]([O-])c3ccc(Cl)c(Cl)c3)n(C(c3ccccc3)c3ccccc3)c3ccc(Cl)cc23)cc1 (stereo not given)
- IC50 (Blood [1]): 560 nM
- inhibition at 1 µM (MC9 [4]): 1.4%
- inhibition at 0.11 µM (MC9 [9]): 55%
- IC50 [5]: 180 nM
- inhibition at 0.11 µM (MC9 [10]): 45%

SMILES: CC1CCC(C)N1CCS(=O)(=O)NCCc1c(CCOc2ccc(C(=O)O)cc2)c2cc(Cl)ccc2n1C(c1ccccc1)c1ccccc1 (stereo not given)
- concentration (Rattus norvegicus [11]): 232 nM
- IC50 (Blood [1]): 74 nM
- inhibition at 1 µM (MC9 [4]): -2%
- inhibition at 0.11 µM (MC9 [9]): 80%
- IC50 [5]: 130 nM
- inhibition in vivo at 15 mg/kg (Rattus norvegicus [12]): 37%
- inhibition at 0.11 µM (MC9 [10]): 69%

SMILES: CC(c1cc2ccccc2s1)N(O)C(N)=O (stereo not given) [ZILEUTON]
- inhibition at 0.55 µM at […] (MC9 [20]): 50%
- Activity (MC9 [21]): inactive
- Activity (MC9 [22]): inactive

SMILES: CC1CCCCN1CCS(=O)(=O)NCCc1c(CCOc2ccc(C(=O)O)cc2)c2cc(Cl)ccc2n1C(c1ccccc1)c1ccccc1 (stereo not given)
- IC50 (Blood [1]): 57 nM
- inhibition at 0.037 µM (MC9 [23]): 62%
- inhibition at 0.037 µM (MC9 [24]): 45%
- inhibition at 1 µM (MC9 [4]): 14%
- IC50 [5]: 120 nM

SMILES: O=C(O)c1ccc(CCCc2c(CCNS(=O)(=O)CCN3CCOCC3)n(C(c3ccccc3)c3ccccc3)c3ccc(Cl)cc23)cc1
- concentration (Rattus norvegicus [11]): 163 nM
- IC50 (Blood [1]): 140 nM
- inhibition at 1 µM (MC9 [4]): 9%
- inhibition at 0.11 µM (MC9 [9]): 69%
- IC50 [5]: 200 nM
- inhibition in vivo at 15 mg/kg (Rattus norvegicus [12]): 23.5%
- inhibition at 0.11 µM (MC9 [10]): 71%

SMILES: O=C(O)c1ccc(OCCc2c(CCNS(=O)(=O)CSc3ccc(Cl)c(Cl)c3)n(C(c3ccccc3)c3ccccc3)c3ccc(Cl)cc23)cc1
- IC50 (Blood [1]): 140 nM
- inhibition at 0.037 µM (MC9 [23]): 64%
- inhibition at 0.037 µM (MC9 [24]): 48%
- inhibition at 1 µM (MC9 [4]): 33%
- IC50 [5]: 240 nM

SMILES: O=C(O)c1ccc(OCCc2c(CCNS(=O)(=O)CCN3CCC(O)CC3)n(C(c3ccccc3)c3ccccc3)c3ccc(Cl)cc23)cc1
- IC50 (Blood [1]): 1300 nM
- IC50 [5]: 350 nM

SMILES: CC1CCCN1CCS(=O)(=O)NCCc1c(CCOc2ccc(C(=O)O)cc2)c2cc(Cl)ccc2n1C(c1ccccc1)c1ccccc1 (stereo not given)
- IC50 (Blood [1]): 77 nM
- IC50 [5]: 220 nM

SMILES: CS(=O)(=O)CS(=O)(=O)NCCc1c(CCOc2ccc(C(=O)O)cc2)c2cc(Cl)ccc2n1C(c1ccccc1)c1ccccc1
- inhibition at 0.5 µM (MC9 [25]): 100%
- IC50 (Blood [1]): 480 nM
- inhibition at 0.5 µM (MC9 [26]): 100%
- inhibition at 0.5 µM (MC9 [27]): -47%
- IC50 [5]: 150 nM

SMILES: CN1CCN(Cc2ccccc2CS(=O)(=O)NCCc2c(CCCc3ccc(C(=O)O)cc3)c3cc(Cl)ccc3n2C(c2ccccc2)c2ccccc2)CC1
- IC50 (Blood [1]): 80 nM
- IC50 [5]: 20 nM

SMILES: CN(C)CC1CCCCN1CCS(=O)(=O)NCCc1c(CCOc2ccc(C(=O)O)cc2)c2cc(Cl)ccc2n1C(c1ccccc1)c1ccccc1 (stereo not given)
- IC50 (Blood [1]): 150 nM
- inhibition at 1 µM (MC9 [4]): 13%
- inhibition at 0.11 µM (MC9 [9]): 62%
- IC50 [5]: 270 nM
- inhibition at 0.11 µM (MC9 [10]): 56%

SMILES: O=C(O)c1ccc(OCCc2c(CCNS(=O)(=O)CSc3ccc(F)cc3F)n(C(c3ccccc3)c3ccccc3)c3ccc(Cl)cc23)cc1
- IC50 (Blood [1]): 30 nM
- inhibition at 0.037 µM (MC9 [23]): 94%
- inhibition at 0.037 µM (MC9 [24]): 77%
- inhibition at 1 µM (MC9 [4]): 47%
- IC50 [5]: 140 nM

SMILES: O=C(O)c1ccc(OCCc2c(CCNS(=O)(=O)CCN3CCOCC3)n(C(c3ccccc3)c3ccccc3)c3ccc(Cl)cc23)cc1
- IC50 (Blood [1]): 530 nM
- IC50 [5]: 390 nM

SMILES: Cc1ccccc1CS(=O)(=O)NCCc1c(CCCc2ccc(C(=O)O)cc2)c2cc(Cl)ccc2n1C(c1ccccc1)c1ccccc1
- IC50 (Blood [1]): 25 nM
- IC50 [5]: 26 nM

Reference: ChEMBL document CHEMBL1140903, “Reactions of functionalized sulfonamides: application to lowering the lipophilicity of cytosolic phospholipase A2alpha inhibitors” (J Med Chem, 2009)
